# LYPLA1 inh: LYPLA1 inhibitors, primary screen, counter-screen for PME1 inhibitor project, biochemical, fluorescence polarization, FP-Rh probe ABPP | Acyl-protein thioesterase 1 (Homo sapiens), O75608 | inhibition, % at 5.9 µM | AID 2174, 2009 | recombinant LYPLA1 | hit rate 0.16% among 320,000;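 active = inhibition above the mean of all tested compounds plus 3 SD, set per campaign, cut at about 14% in these data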;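 note: inhibitors block serine hydrolase probe labeling of LYPLA1 so polarization falls; 0% = enzyme with DMSO and 100% = wells lacking LYPLA1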
# Target sequence (O75608 whole entry, looked up): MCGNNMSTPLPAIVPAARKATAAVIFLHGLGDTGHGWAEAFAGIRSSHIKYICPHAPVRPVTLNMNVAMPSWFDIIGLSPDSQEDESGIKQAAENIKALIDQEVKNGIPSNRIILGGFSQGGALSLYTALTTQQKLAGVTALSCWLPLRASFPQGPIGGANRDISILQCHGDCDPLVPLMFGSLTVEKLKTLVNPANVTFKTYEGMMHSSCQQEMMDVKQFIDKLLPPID
# PME-1 primary: PME-1 inhibitors via competitive probe labeling, primary screen, biochemical, fluorescence polarization, FP-Rh probe, HTS; Protein phosphatase methylesterase 1 (Homo sapiens), Q9Y570; recombinant PME-1; inhibition, % at 5.9 µM; hit rate 0.53% among 320,000; AID 2130, 2009;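 active = inhibition above the campaign mean of all compounds plus 3 SD, cut at about 26% in these data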;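 note: competitive labeling of PME-1 active site by serine hydrolase directed probe; 0% = PME-1 with DMSO and 100% = wells lacking PME-1 enzyme; inhibitors block probe labeling so polarization falls and inhibition rises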
# PAD4 inh: human PAD4 inhibitors, primary screen, biochemical, fluorescence polarization, 1536-well format | Protein-arginine deiminase type-4 (Homo sapiens), Q9UM07 | recombinant PAD4, RCA probe fluorescence polarization | inhibition, % at 6.36 µM | hit rate 0.41% among 330,000 | AID 485272, 2010;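 active = percent inhibition above a cutoff equal to the mean of all tested compounds plus 3 SD, cut at about 15% in these data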;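 note: 0% = PAD4 with RCA probe and DMSO and 100% = probe without PAD4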
# LYPLA2 inh: LYPLA2 inhibitors, primary screen, counter-screen for PME1 inhibitor project, biochemical, fluorescence polarization, FP-Rh probe ABPP. inhibition, % at 5.9 µM. hit rate 0.38% among 320,000. recombinant LYPLA2. Acyl-protein thioesterase 2 (Homo sapiens), O95372;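 active = inhibition above the screen-wide mean plus 3 SD, limit set per campaign, cut at about 26% in these data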;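 note: 0% = LYPLA2 with DMSO and 100% = wells lacking LYPLA2 enzyme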
# Fam108B inh: mouse Fam108B serine hydrolase inhibitors, primary screen, counter-screen for RBBP9 inhibitor project, biochemical, fluorescence polarization | recombinant Fam108B, FP-Rh probe fluorescence polarization | inhibition, % at 9.51 µM | hit rate 0.33% among 300,000;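 active = inhibition above the screen mean inhibition plus 3 SD, computed separately per campaign, cut at about 18% in these data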;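 note: inhibitors lower polarization as less probe binds the enzyme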
# RBBP9 inh: human RBBP9 inhibitors, primary screen, biochemical, fluorescence polarization, FP-Rh probe, HTS; Serine hydrolase RBBP9 (Homo sapiens), O75884; recombinant RBBP9; inhibition, % at 7.94 µM; hit rate 0.2% among 220,000;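 active = inhibition above the campaign mean of all tested compounds plus 3 SD, cut at about 14% in these data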;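 note: plate controls were DMSO wells with RBBP9 for no effect and wells lacking RBBP9 protein for full effect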
# Target sequence (O75884 whole entry, looked up): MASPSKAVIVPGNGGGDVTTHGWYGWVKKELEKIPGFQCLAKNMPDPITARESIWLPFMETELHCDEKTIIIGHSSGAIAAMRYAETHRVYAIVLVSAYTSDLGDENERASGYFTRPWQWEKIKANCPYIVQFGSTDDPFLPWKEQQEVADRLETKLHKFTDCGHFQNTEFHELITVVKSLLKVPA
#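 Measured by: FP readout at 525/598 nm; material: recombinant human RBBP9; also added: Serine-hydrolase probe FP-Rh, 375 nM pre-mixing; medium: Tris buffer pH 8.0, NaCl, Pluronic; replication: one well per compound; doses: one concentration, 7.94 µM nominal, 0.794% DMSO; timing: preincubation 30 min plus labeling 45 min at 25 °C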
# Active calls of the source: *; / = not tested or not shown. Rows were chosen to be rich in hits. Some 1.3% of all compounds tested hit in one or more screens of this group.
SMILES,LYPLA1 inh,PME-1 primary,PAD4 inh,LYPLA2 inh,Fam108B inh,RBBP9 inh
Cc1ccc(/C=N/Nc2ccnc3cc(Cl)ccc23)c(C)c1,1,35*,0,4,16,3
CCN(CC)C(=O)CSc1nc2c(sc(=S)n2-c2ccccc2)c(=O)n1Cc1ccco1,-5,63*,5,1,5,-4
CC(=O)c1sc(N/N=C\c2ccc(Br)cc2)nc1C,-2,27*,1,-4,1,-10
COc1cc(/C=C2/CCc3ccccc3C2=O)cc(OC)c1OC,5,9,0,30*,-3,-3
COc1ccc(C(=O)OCC(=O)c2c(N)n(C)c(=O)n(C)c2=O)cc1OC,1,-8,0,3,-1,2
COc1ccc(N=Cc2c(O)[nH]c3ccccc23)cc1,-1,18,-2,2,-4,-1
CCN1CC=C2C(C#N)=C(N)C(C#N)(C#N)C(CCc3ccccc3)C2C1 (stereo not drawn),2,4,20*,2,0,3
Cc1cccc(Nc2nnc(SC/C(O)=C(\C#N)c3nc4ccccc4[nH]3)s2)c1C,0,82*,-3,6,6,2
CC(=O)NCCc1c(C)n(Cc2ccccc2)c2ccccc12,0,3,-7,3,-4,/
Cc1ccc(S(=O)(=O)N2CCOCC2)cc1NC(=O)COC(=O)c1cccnc1Cl,2,29*,1,5,4,0
C/C(=N\Nc1cccc([N+](=O)[O-])c1)c1ccccc1O,-6,45*,-5,-1,8,6
COc1ccc(N2CCN(c3ccc(NC(=O)/C=C\C(=O)O)cc3)CC2)cc1,1,2,30*,6,5,/
COc1ccc(-n2c(Cc3cccn3C)nnc2SCC(=O)Nc2ccccc2)cc1,-5,-2,-1,-6,-7,-4
Nc1ccc2nc3c(=O)n(CCc4ccccc4)c(=O)[nH]c3nc2c1,6,39*,14,7,6,4
CCC(C)c1ccc(S(=O)(=O)N2CCN(C(=O)COc3ccc4c(C)cc(=O)oc4c3)CC2)cc1 (stereo not drawn),-10,38*,-1,1,-10,-7
COc1ccc(N(CC(=O)Nc2cc(Cl)ccc2OC)C2=NC3CS(=O)(=O)CC3S2)cc1 (stereo not drawn),1,-1,3,6,-3,/
COC(=O)CCC(=O)OC1(C)C(=O)C2=CN(CCCCO)C(c3ccc(OC)cc3)=CC2=C(Br)C1=O (stereo not drawn),2,6,28*,3,4,/
COC(=O)COc1ccc(/C=N/NC(=O)c2ccc(N(Cc3ccccc3)S(C)(=O)=O)cc2)cc1,0,-14,-2,6,2,-5
Nc1c(N=Nc2ccccc2F)c(=O)[nH]n1-c1ccccc1,-1,36*,6,1,10,-4
O=C(C(c1ccccc1)c1ccccc1)N1CCN(CCN2C(=O)c3cccc4cccc(c34)C2=O)CC1,-4,8,-4,-8,-5,-13
CCC(C)Nc1nc(N)c([N+](=O)[O-])c(Nc2cc(OC)ccc2OC)n1 (stereo not drawn),1,28*,0,-7,5,-4
CCOc1ccc(N=Nc2c(C)[nH]n(-c3ccccc3)c2=O)cc1,0,7,-1,-2,3,/
CC1(C)O[C@@H]2[C@H](O1)[C@@H](COS(=O)(=O)O)O[C@H]2n1c(=S)[nH]c2c(=O)[nH]c(N)nc21,4,6,2,3,/,/
Fc1cccc2sc(Nc3nnc(-c4ccccc4)o3)nc12,0,28*,5,4,14,-4
COc1cccc(C2C(C(=O)OC(C)C)=C(C)N=c3s/c(=C\c4ccc(C(=O)O)cc4)c(=O)n32)c1 (stereo not drawn),-8,0,-6,-1,-2,/
COc1ccc(NC(=O)C(c2ccccc2)N(C)C(=O)c2ccc(=O)[nH]c2)cc1 (stereo not drawn),-1,4,2,1,-1,2
CC(C)N=c1scc(-c2ccco2)n1/N=C/c1ccc(O)c(O)c1,-12,-7,-1,-16,2,-10
COc1ccc(NC(=O)Nc2ccc(OC)cc2)cc1,5,4,-1,2,2,-8

# High-throughput results as filed in PubChem.
